Source: PubChem
A selection: hits, their analogues and other compounds. The true share with any hit is near 1.2%.
pCIP destab: compounds decreasing mouse p/CIP protein stability; Q05BA5; F442A p/CIP-EGFP cells, EGFP fluorescence, 16 h; decrease of EGFP signal, % at 10 µM; 0.01% of 290,000 active; AID 1984;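 active = EGFP signal decrease of at least 30% at 10 µM or well 3 SD below plate mean, unless failing retest; inactive = the rest, including hits failing retest or dose response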
proCasp3 act: activates human procaspase-3 | P42574 | recombinant procaspase-3 D3A, Ac-DEVD-pNA absorbance 405 nm | activation, % at 8.5 µM | 0.11% of 330,000 active | AID 463141;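 active = activation above the mean of all tested compounds plus 3 SD, cut at about 21% in these data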
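Test system: Procaspase-3 D3A mutant, all three cleavage aspartates alanine | Dosing: Single dose, 8.5 µM nominal compound, 0.8% DMSO | Schedule: 1 h preincubation, 2 h reaction | Technique: 405 nm absorbance of p-nitroaniline, reads at 0 and 120 min | Repeats: One well per compound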
FXN GAA850 act: activators of GAA850 frataxin (FXN) promoter; HEK293 lucGAA850 FXN promoter luciferase reporter, 24 h; percent of 10 µM SAHA response; 0.56% of 360,000 active; activation, % at 6 µM;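 active = activation above the average of all compounds screened plus 3 SD, cutoff fixed separately per campaign, cut at about 7.5% in these data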
Rce1 inh: yeast Ras-converting enzyme inhibition. Q03530. calls only. 0.27% of 290,000 active. AID 2563. yeast membranes, quenched prenylated peptide cleavage fluorescence;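 active = fall in fluorescence gain of 50% or more versus controls, with final raw signal at or below 3038400; inconclusive = same 50% fall but final raw signal above 3038400; inactive = fall in fluorescence gain under 50%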
Target sequence (Q03530 whole entry, looked up): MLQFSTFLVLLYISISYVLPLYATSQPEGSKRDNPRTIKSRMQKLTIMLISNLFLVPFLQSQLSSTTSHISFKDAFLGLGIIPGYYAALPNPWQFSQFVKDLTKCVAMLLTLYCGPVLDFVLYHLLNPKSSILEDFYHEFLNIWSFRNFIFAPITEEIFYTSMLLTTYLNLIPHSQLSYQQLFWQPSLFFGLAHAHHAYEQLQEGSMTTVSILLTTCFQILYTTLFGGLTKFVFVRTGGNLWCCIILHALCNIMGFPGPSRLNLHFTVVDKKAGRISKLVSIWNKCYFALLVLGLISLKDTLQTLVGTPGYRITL
procasp7 counter: counter-screen for procaspase-3 activators: activators of human procaspase-7. P55210. recombinant procaspase-7, Ac-DEVD-pNA absorbance 405 nm; D23A/D198A/D206A triple mutant, cannot self-cleave; scale: DMSO 0, 5 µM enzyme 100. activation, % at 8.5 µM. 0.093% of 330,000 active;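 active = percent activation above the screen-wide mean plus 3 SD, cut at about 25% in these data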
Target sequence (P55210 whole entry D23A/D198A/D206A): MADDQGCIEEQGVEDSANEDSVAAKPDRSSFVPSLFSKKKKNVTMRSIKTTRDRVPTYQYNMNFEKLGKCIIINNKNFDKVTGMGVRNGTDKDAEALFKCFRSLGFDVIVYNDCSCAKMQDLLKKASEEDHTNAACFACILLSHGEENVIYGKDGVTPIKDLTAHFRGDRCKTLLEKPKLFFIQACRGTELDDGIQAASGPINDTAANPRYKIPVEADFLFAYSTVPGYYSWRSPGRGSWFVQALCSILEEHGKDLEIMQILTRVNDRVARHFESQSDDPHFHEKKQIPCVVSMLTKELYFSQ
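Detection: p-Nitroaniline absorbance at 405 nm, read at 0 and 120 min; system: Uncleavable procaspase-7 mutant enzyme; evaluation: % activation from two-timepoint absorbance difference, scaled to controls; times: 1 h enzyme–compound preincubation and 2 h substrate reaction, both 25 °C; buffer or medium: Zinc-free HEPES pH 7.4 with 300 mM NaCl, 0.01% Triton X-100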
Hep lipid drop: hepatic lipid droplet formation modulation | AID 1656 | inhibition, % at 6.5 µM | AML12 mouse hepatocytes, oleate lipid droplets, BODIPY imaging | 0.4% of 240,000 active;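 active = lipid droplet intensity inhibited by at least 50%, with more than 500 cells counted; inconclusive = wells with under 300 cells, treated as cytotoxic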
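Test system: AML12 hepatocytes (mouse); reagent: oleate loading, 100 µM; dosing: one dose, 6.5 µM compound; incubation: overnight exposure; signal: fluorescence imaging, 20x objective, two fields per well; read-out basis: % inhibition of corrected integrated BODIPY droplet signal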
GAA30 counter: activates GAA30 frataxin promoter, counter-screen for GAA850 activators; shares compounds with FXN GAA850 act; HEK293 lucGAA30 FXN promoter luciferase, 24 h; DMSO = 0%, 5 µM ipriflavone = 100%; activation, % at 6 µM; 66% of 1,900 active;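 active = mean activation above the mean of solvent-only control wells plus 3 SD, cut at about 22% in these data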;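 also: counterscreen of GAA850 promoter hits where activity marks nonselective or luminescence artifacts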
FXN GAA850 conf: GAA850 FXN promoter activation confirmation; shares compounds with FXN GAA850 act; HEK293 lucGAA850 FXN promoter luciferase reporter, 24 h; 100% = activation by SAHA; activation, % at 6 µM; 86% of 1,900 active; AID 588351;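 active = mean activation above a set limit taken from the primary screen, cut at about 8% in these data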
Large screens that a line does not name were inactive (follow-up assays come after a bar, where shown).

COc1ccc(C2CC(=O)N(C)c3ccccc3S2)cc1OC (centres undefined)	FXN GAA850 act 8.4 (no result: Rce1 inh) | GAA30 counter 122 | FXN GAA850 conf 45
CCOC(=O)c1[nH]c(C)c(C(=O)C(C)C)c1C	FXN GAA850 act 8.8 | GAA30 counter 77 | FXN GAA850 conf 24
Cc1ccc(-c2nc(NCc3cccnc3)c3ccccc3n2)cc1	FXN GAA850 act 7.7 | GAA30 counter 30 | FXN GAA850 conf 13
Cc1cc(N2CCCCCC2)n2nc(C)c(-c3ccccc3)c2n1	none (no result: proCasp3 act, procasp7 counter)
Clc1ccccc1/C=N/NC1=Nc2cccc3cccc1c23	FXN GAA850 act 9.7 | GAA30 counter 84 | FXN GAA850 conf 39
CCOc1ccc2nc(NC(=O)c3ccco3)sc2c1	none
Cc1onc(-c2ccccc2)c1C(=O)N(CC(C)C)c1c(N)n(CC(C)C)c(=O)[nH]c1=O	none (no result: pCIP destab, Rce1 inh, Hep lipid drop)
Cc1cc2c([nH]c3ccccc32)c2c1OC(C)(C)C=C2	FXN GAA850 act 8.2 | GAA30 counter 124 | FXN GAA850 conf 46
Cc1ccc(/C=C/C(=O)N2CCN(S(=O)(=O)c3ccc(C)c(C)c3)CC2)o1	FXN GAA850 act 7.6 | GAA30 counter inactive | FXN GAA850 conf inactive
O=C(CN1CCN(Cc2ccccc2)CC1)Nc1cccc(C(F)(F)F)c1	none
N/C(=N/O)c1nc(N2CCCC2)nc(N2CCCC2)n1	none (no result: pCIP destab, proCasp3 act, Rce1 inh, procasp7 counter, Hep lipid drop)
Cc1ccc(N2C(N)=C(C#N)C(c3ccsc3)C3=C2CC(C)(C)CC3=O)cc1 (centres undefined)	none (no result: Hep lipid drop)
CCc1ccc(OCC(=O)NCc2ccco2)c(Br)c1	FXN GAA850 act 8.6 | GAA30 counter 76 | FXN GAA850 conf 24
CC(=NNC(=S)N(Cc1ccccn1)Cc1ccccn1)c1cnccn1	FXN GAA850 act 12 (no result: pCIP destab, proCasp3 act, Rce1 inh, procasp7 counter, Hep lipid drop) | GAA30 counter inactive | FXN GAA850 conf inactive
Cn1c(N)c(C(=O)COC(=O)COc2ccc(Cl)cc2Cl)c(=O)n(C)c1=O	none (no result: pCIP destab, Rce1 inh, Hep lipid drop)
COc1ccc2[nH]c(=O)c3c(c2c1)OC(C)(C)C=C3	none (no result: Hep lipid drop)
N#C/C(=C/c1ccc(N2CCOCC2)o1)c1ccc(Cl)cc1	FXN GAA850 act 20 (no result: Hep lipid drop) | GAA30 counter 119 | FXN GAA850 conf 47
CCN(C[C@H]1N[C@@](CC)(C(=O)OC)[C@H]2C(=O)N(Cc3ccccc3)C(=O)[C@@H]12)C(=O)Nc1ccc(Cl)cc1	FXN GAA850 act 15 (no result: pCIP destab, Rce1 inh, Hep lipid drop) | GAA30 counter 31 | FXN GAA850 conf 14
c1ccc(-c2nc(NCc3cccnc3)c3ccccc3n2)cc1	none (no result: Hep lipid drop)
Cn1ccsc1=NC(=O)c1ccc(S(C)(=O)=O)c([N+](=O)[O-])c1	FXN GAA850 act 10 | GAA30 counter 73 | FXN GAA850 conf 30
COC(=O)C1=C(C(=O)OC)[C@]2([C@@H]3CC=CCN[C@@H](Cc4ccccc4)C(=O)N3Cc3ccccc3)C=C[C@H]1O2	FXN GAA850 act 9.1 (no result: pCIP destab, proCasp3 act, Rce1 inh, procasp7 counter, Hep lipid drop) | GAA30 counter inactive | FXN GAA850 conf inactive
CC1=NN(c2ccccc2)C(=O)C1CCC#N (centres undefined)	none (no result: pCIP destab, proCasp3 act, Rce1 inh, procasp7 counter, Hep lipid drop)
COC(=O)CN1C(=O)C(C)=C(c2ccc(C)cc2)S1(=O)=O	FXN GAA850 act 13 | GAA30 counter 26 | FXN GAA850 conf 8.2
CCOC(=O)c1[nH]c(C)c(CC(C)C)c1C	FXN GAA850 act 8.5 | GAA30 counter 40 | FXN GAA850 conf 15
O=S(=O)(N/N=C\c1ccc(-c2ccccc2Cl)o1)c1ccccc1	none
Clc1ccc2c(c1)-c1ccccc1C1=NCCN12	FXN GAA850 act 33 (no result: pCIP destab, proCasp3 act, Rce1 inh, procasp7 counter, Hep lipid drop) | GAA30 counter inactive | FXN GAA850 conf 139
CCCCc1ccc(NC(=O)CC(C)(C)C)cc1	FXN GAA850 act 7.8 (no result: Hep lipid drop) | GAA30 counter 108 | FXN GAA850 conf 38
Cc1ccc(/C=N/NC(=O)CSc2nc3ccccc3[nH]2)o1	none
CC(C)(C)c1nnc(NC(=O)COc2ccc3c(c2)OCO3)s1	none (no result: pCIP destab, Hep lipid drop)
O=C(CCS(=O)(=O)c1ccccc1)Nc1nc(-c2cccs2)cs1	FXN GAA850 act 8.8 | GAA30 counter inactive | FXN GAA850 conf 9.8
CCN(C[C@H]1N[C@@](CC)(C(=O)OC)[C@H]2C(=O)N(Cc3ccccc3)C(=O)[C@@H]12)C(=O)COc1ccccc1	FXN GAA850 act 8.0 (no result: pCIP destab, Rce1 inh, Hep lipid drop) | GAA30 counter 28 | FXN GAA850 conf 14
CCc1nc2c(OCCOc3ccc(F)cc3)cccn2c1N(C)C(=O)c1ccc(OC)cc1	none (no result: pCIP destab, proCasp3 act, Rce1 inh, procasp7 counter, Hep lipid drop)
COc1ccc(OCCOc2ccc(C)nc2[N+](=O)[O-])cc1	FXN GAA850 act 7.7 | GAA30 counter 78 | FXN GAA850 conf 24
Nc1c(Br)cc2oc(-c3ccccc3)nc2c1Br	FXN GAA850 act 7.9 | GAA30 counter 102 | FXN GAA850 conf 41
O=S(=O)(CC(CN1CCCCC1)N1CCCCC1)c1ccccc1 (centres undefined)	FXN GAA850 act 8.4 | GAA30 counter 76 | FXN GAA850 conf 30
COc1ccc(NC2CCCN(C(=O)CCCn3cncn3)C2)cc1OC (centres undefined)	none
COc1cccc(CNc2nc3cc(-c4ccsc4)sc3c(=O)n2C)c1OC	none (no result: pCIP destab, proCasp3 act, Rce1 inh, procasp7 counter, Hep lipid drop)
Cc1cc(OC(=O)c2ccccc2Cl)c([N+](=O)[O-])c(=O)[nH]1	none
Cc1ccc(C)c(NC(=S)c2ccccn2)c1	FXN GAA850 act 13 (no result: Hep lipid drop) | GAA30 counter 78 | FXN GAA850 conf 28
Nc1cc(Cl)ccc1Oc1ccccc1	none (no result: Hep lipid drop)
C=CCn1c2ccccc2c(=O)c2cc(C#Cc3ccccn3)ccc21	FXN GAA850 act 9.0 (no result: pCIP destab, Rce1 inh, Hep lipid drop) | GAA30 counter 140 | FXN GAA850 conf 44
COC(=O)CSc1nc(N)c(C#N)c(-c2ccc(O)cc2)c1C#N	none
CCN(C[C@H]1N[C@@](CC)(C(=O)OC)[C@H]2C(=O)N(Cc3ccccc3)C(=O)[C@@H]12)C(=O)Nc1ccc(C)cc1	FXN GAA850 act 14 (no result: pCIP destab, Rce1 inh, Hep lipid drop) | GAA30 counter 33 | FXN GAA850 conf 12
Clc1nc2ccccc2cc1/C=N/Nc1nc2ccccc2[nH]1	FXN GAA850 act 8.4 | GAA30 counter 128 | FXN GAA850 conf 44
Brc1ccc2c(c1)-c1ccccc1C1=NCCN12	FXN GAA850 act 24 (no result: pCIP destab, proCasp3 act, Rce1 inh, procasp7 counter, Hep lipid drop) | GAA30 counter inactive | FXN GAA850 conf 130
CC(=O)Nc1ccc(S(=O)(=O)NC2=C(N3CCN(C)CC3)C(=O)c3ccccc3C2=O)cc1	none
S=C(NC12CC3CC(CC(C3)C1)C2)N1CCCC1	FXN GAA850 act 9.4 | GAA30 counter 27 | FXN GAA850 conf 11
S=C(NCCc1ccccc1)Nc1ccccn1	FXN GAA850 act 8.0 | GAA30 counter 98 | FXN GAA850 conf 30
